ChEMBL document CHEMBL3272018, “Synthesis of aziridinylallylaminophosphine oxides and sulfides as potential adjuvant cancer chemotherapeutic agents” (J Med Chem, 1976)
Calls of active or inactive are those of the source. The calls are words filed in the database; no cut-off is given here.

Legend:
Musca domestica [1] = experiment: Toxicity in male house fly assessed as lowest dose required to cause complete sterility administered in sugar; format: organism-based; conditions: in vivo, po
Musca domestica [2] = experiment: Toxicity in male house fly assessed as lowest dose required to cause complete sterility administered in food; format: organism-based; conditions: in vivo, po
Rattus norvegicus [3] = experiment: Toxicity in rat allografted with rat Walker 256 cells intramuscularly assessed as change in body weight at 2 mg/kg, qd administered for 5 days; format: organism-based; set-up: dose 2 mg/kg, route intramuscular; conditions: in vivo, im, 120 h
Summary of the method: (§1)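 Walker 256 carcinoma solid-tumour system in rats (parent line, or the line resistant to cytoxan). Dosing was one injection per day for 5 days. Toxicity was taken as the average net body-weight change of the treated group minus the average net weight change of the untreated tumour-bearing controls, in grams.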

W256 [4] = experiment: Antitumor activity against cytoxan-resistant rat Walker 256 cells intramuscularly allografted in rat assessed as survival rate at 0.12 mg/kg, qd administered for 5 days; format: functional, organism-based; set-up: dose 0.12 mg/kg
Summary of the method: (§2)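 Rats bearing Walker 256 carcinoma as a solid tumor; lines 1-8 use a cytoxan-resistant Walker 256 subline. Dosed once daily for 5 days. Treated (T) and untreated control (C) groups are compared, and the response is given as T/C percentage, reflecting increase in survival time. Host weight change is the average weight change of the test group minus that of the controls, in grams.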

W256 [5] = experiment: Antitumor activity against rat Walker 256 cells intramuscularly allografted in rat assessed as tumor growth inhibition at 2 mg/kg, qd administered for 5 days relative to control; format: functional; conditions: W256, im, 120 h, route intramuscular, read-out: TGI
Summary of the method: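 Walker 256 carcinoma grown as a solid tumour in rats, with one injection daily for 5 days. Response is given as T/C %, the treated-group measure over the untreated-control tumour measure; a smaller value means more activity. Host toxicity is the mean net weight change of treated minus control animals, in grams.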

W256 [6] = experiment: Antitumor activity against rat Walker 256 cells intramuscularly allografted in rat assessed as survival rate at 0.062 mg/kg, qd administered for 5 days; format: functional, organism-based; set-up: dose 0.062 mg/kg; summary of the method: as §2
Rattus norvegicus [7] = experiment: Toxicity in rat allografted with rat Walker 256 cells intramuscularly assessed as change in body weight at 1 mg/kg, qd administered for 5 days; format: organism-based; set-up: dose 1 mg/kg, route intramuscular; conditions: in vivo, im, 120 h; summary of the method: as §1
W256 [8] = experiment: Antitumor activity against rat Walker 256 cells intramuscularly allografted in rat assessed as tumor growth inhibition at 0.5 mg/kg, qd administered for 5 days relative to control; format: functional; conditions: W256, im, 120 h, route intramuscular, read-out: TGI
Summary of the method: (§3)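 Dosed once daily for 5 days. Response is tumor progression in treated (T) versus untreated control (C) animals, expressed as T/C percentage. Host weight change is reported as the average net weight change of the test group minus that of the controls, in grams.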

W256 [9] = experiment: Antitumor activity against rat Walker 256 cells intramuscularly allografted in rat assessed as tumor growth inhibition at 0.125 mg/kg, qd administered for 5 days relative to control; format: functional; conditions: W256, im, 120 h, route intramuscular, read-out: TGI; summary of the method: as §3
W256 [10] = experiment: Antitumor activity against cytoxan-resistant rat Walker 256 cells intramuscularly allografted in rat assessed as tumor growth inhibition at 0.25 mg/kg, qd administered for 5 days relative to control; format: functional; conditions: W256, im, 120 h, route intramuscular, read-out: TGI; summary of the method: as §3
W256 [11] = experiment: Antitumor activity against cytoxan-resistant rat Walker 256 cells intramuscularly allografted in rat assessed as tumor growth inhibition at 2 mg/kg, qd administered for 5 days relative to control; format: functional; conditions: W256, im, 120 h, route intramuscular, read-out: TGI; summary of the method: as §3
Rattus norvegicus [12] = organism: Rattus norvegicus; experiment: Toxicity in Wistar-Furth rat assessed as decrease in secondary spermatocytes measured for 24 hrs; format: organism-based; conditions: in vivo
Summary of the method: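 Wistar-Furth rats were injected daily for 5 days at the antifertility-study doses of 1 or 5 mg/kg, depending on agent. Testes or ovaries were taken at sacrifice after 1, 3 or 24 h. Cryostat frozen sections were fixed in 95% alcohol for 10 min and stained with acridine orange (DNA green, RNA red). Results were compared with untreated controls.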

W256 [13] = experiment: Antitumor activity against rat Walker 256 cells intramuscularly allografted in rat assessed as tumor growth inhibition at 0.031 mg/kg, qd administered for 5 days relative to control; format: functional; conditions: W256, im, 120 h, route intramuscular, read-out: TGI; summary of the method: as §3
W256 [14] = experiment: Antitumor activity against cytoxan-resistant rat Walker 256 cells intramuscularly allografted in rat assessed as survival rate at 1 mg/kg, qd administered for 5 days; format: functional, organism-based; set-up: dose 1 mg/kg; summary of the method: as §2
[15] = Toxicity in rat allografted with rat Walker 256 cells intramuscularly; format: organism-based
W256 [16] = experiment: Antitumor activity against rat Walker 256 cells intramuscularly allografted in rat assessed as survival rate at 0.25 mg/kg, qd administered for 5 days; format: functional, organism-based; set-up: dose 0.25 mg/kg; summary of the method: as §2
[17] = Therapeutic index, ratio of LD50 for rat allografted with cytoxan-resistant rat Walker 256 cells to ED10 for antitumor activity against rat Walker 256 cells allografted in rat; conditions: read-out: TI
Summary of the method: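 Therapeutic index is LD50/ED10 in cytoxan-resistant Walker 256 solid tumour in rats. ED10 is the dose giving a 10% reduction, extrapolated from dose-response data.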

Rattus norvegicus [18] = experiment: Toxicity in rat allografted with rat Walker 256 cells intramuscularly assessed as change in body weight at 0.5 mg/kg, qd administered for 5 days; format: organism-based; set-up: dose 0.5 mg/kg, route intramuscular; conditions: in vivo, im, 120 h; summary of the method: as §1
W256 [19] = experiment: Antitumor activity against rat Walker 256 cells intramuscularly allografted in rat assessed as tumor growth inhibition; format: functional; conditions: W256, im; summary of the method: as §3
Rattus norvegicus [20] = experiment: Toxicity in rat allografted with cytoxan-resistant rat Walker 256 cells intramuscularly assessed as change in body weight at 0.25 mg/kg, qd administered for 5 days; format: organism-based; set-up: dose 0.25 mg/kg, route intramuscular; conditions: in vivo, im, 120 h; summary of the method: as §1
Rattus norvegicus [21] = experiment: Toxicity in rat allografted with cytoxan-resistant rat Walker 256 cells intramuscularly assessed as change in body weight at 2 mg/kg, qd administered for 5 days; format: organism-based; set-up: dose 2 mg/kg, route intramuscular; conditions: in vivo, im, 120 h; summary of the method: as §1

## C=CCN(CC=C)P(=O)(N1CC1)N1CC1
Musca domestica [1]
  Activity: 0.05%
Musca domestica [2]
  Activity: 0.1%
Rattus norvegicus [3]
  Activity: -44 g
W256 [4]
  Activity: Active
W256 [5]
  inhibition in vivo at 2 mg/kg: 0%
W256 [6]
  Activity: Active
Rattus norvegicus [7]
  Activity: -26 g
W256 [8]
  inhibition in vivo at 0.5 mg/kg: 0%
W256 [9]
  inhibition in vivo at 0.125 mg/kg: 1%
W256 [10]
  inhibition in vivo at 0.25 mg/kg: 60%
W256 [11]
  inhibition in vivo at 2 mg/kg: 9%
Rattus norvegicus [12]
  Activity: Toxic
W256 [13]
  inhibition in vivo at 0.031 mg/kg: 24%
W256 [14]
  Activity: Active
[15]
  LD50: 5 mg/kg
W256 [16]
  Activity: Active
[17]
  selectivity ratio: 2.5
Rattus norvegicus [18]
  Activity: -6 g
W256 [19]
  ED10: 0.5 mg/kg
Rattus norvegicus [20]
  Activity: 0 g
Rattus norvegicus [21]
  Activity: -2 g
